Entries after “also recorded” stand apart in the source; their conditions may differ.
Assays:
[1] = system: L-type Ca^2+ channels at the surface of hippocampal pyramidal neurons; details: chelating intracellular Ca^2+, ref [27]; cited from earlier work
L-type channel = details: ref [71], [72]; cited from earlier work
[2] = system: surface expression of CaV1.2 (α11.2) in HEK293T/17 cells; assay: Cell surface biotinylation of HA-tagged α11.2 in HEK293T/17 cells; format: cell-based, rat; details: NeutrAvidin pull-down, immunoblot, normalized to WT; N=7–13
Procedure, shortened: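 HEK293T/17 cells co-transfected 1:1:1 (calcium phosphate) with α2δ1, β2a and WT or mutant CFP-HA-α11.2; medium changed at 7 h, Accutase-detached at 22 h, >95% trypan-blue-negative. 6×10^6 cells surface-labelled with 0.4 mg/mL sulfo-NHS-LC-biotin, 30 min on ice, pH 7.8; glycine-quenched, RIPA-lysed. 250 μg lysate on NeutrAvidin beads, 2 h, 4°C. Immunoblot for HA, loop II/III, GAPDH and α-tubulin; ECL exposures kept linear.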

apoCaM = apoCaM (Homo sapiens, UniProt P0DP23); assay: Fluorescence polarization, binding of IQ domain-derived peptides to apoCaM; details: FP assay, relative to WT peptide
Procedure, shortened: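 Wild-type or mutant α11.2 IQ peptides (AAs 1644-1668), N-terminally fluorescein-labelled, at 1 μM final, were mixed with twofold serial dilutions of untagged purified apoCaM starting from 100 μM. Polarization was read after ≥45 min (ex 485/20, em 528/20) and normalized to fractional binding. Kd came from fitting Y = B*X/(Kd + X); error bars are SD.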

CaV1.2 = assay: Whole-cell Ba2+ current recording in HEK293T/17 cells; format: cell-based, rat α11.2, rat β2a, rabbit α2δ1; details: for Erev (equilibrium/reversal potential) / Gmax (maximum conductance) / V1/2 (half-activation voltage): Boltzmann IV fit; for Erev (equilibrium/reversal potential) / Gmax (maximum conductance) / V1/2 (half-activation voltage) / current density relative to WT: N=6–7; for V1/2 (half-activation voltage): *** p<0.001 vs WT; for current density relative to WT: at 20 mV, ANOVA, Tukey and Bonferroni; for shift of V1/2 relative to WT: shift towards more depolarized levels
Procedure, shortened: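 HEK293T/17 cells on poly-L-lysine coverslips were transfected 1:1:1 with β2a, α2δ1 and HA/CFP-tagged WT or mutant α11.2 (Lipofectamine 2000). Whole-cell Ba2+ currents were taken 48–72 h later from CFP-positive cells, held at −70 mV and stepped from −40 to +80 mV in 10 mV increments, with P/4 leak subtraction. Currents were capacitance-normalized, I–V curves Boltzmann-fitted, and data given as mean ± S.E.M. (ANOVA, Tukey/Bonferroni). Cells came from ≥3 independent transfections.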

[3] = system: surface expression of CaV1.2 (α11.2) in HEK293T/17 cells; assay: Flow cytometry of surface anti-HA staining of α11.2 in HEK293T/17 cells; format: cell-based, rat; details: N=5–7; for reduction in surface labeling of HA-epitope: relative to WT channel labeling
Procedure, shortened: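 HEK293T/17 cells were co-transfected 1:1:1 with α2δ1, β2a and CFP-HA-α11.2 (HA in the domain II S5-H5 extracellular loop) by calcium phosphate, with medium changed at 7 h. At 22 h, Accutase-detached, trypan-blue-counted live cells (6×10^6) were stained on ice for 1 h in the dark ± 2.5 μg/mL Alexa 647 anti-HA, then given 1 μg/mL PI. 50,000 PI-negative singlets were collected; HA-positive percentage of CFP-positive cells was normalized to WT.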

Compound	prevalence of L-type Ca2+ channels at the surface [1]	behavioral effect (L-type channel)	surface expression by biotinylation relative to WT [2]	effect of mutation on apoCaM binding (apoCaM)	Erev (equilibrium/reversal potential) (CaV1.2) [mV]	Gmax (maximum conductance) (CaV1.2)	V1/2 (half-activation voltage) (CaV1.2)	current density relative to WT (CaV1.2)	reduction in surface labeling of HA-epitope [3]	shift of V1/2 relative to WT (CaV1.2)	percentage of anti-HA and CFP co-positive events relative to WT ([3]; PI-negative, CFP-positive cells, normalized to WT)
O=C(O)CN(CC(=O)O)c1ccccc1OCCOc1ccccc1N(CC(=O)O)CC(=O)O [BAPTA]	increased the prevalence of L-type Ca^2+ channels at the surface										
COC(=O)C1=C(C)NC(C)=C([N+](=O)[O-])C1c1ccccc1C(F)(F)F (stereo not drawn) [BayK8644]		depressant-like behavior									
F1648A: fluorescein-labeled α11.2 IQ domain peptide (AAs 1644-1668), F1648A mutant			did not exhibit statistically significant differences	did not affect apoCaM binding	73.5 ± 1.7	0.26 ± 0.02	3.0 ± 1.5 mV	did not show a significant reduction			
I1654A: fluorescein-labeled α11.2 IQ domain peptide (AAs 1644-1668), I1654A mutant			significant decreases in surface expression	affected apoCaM binding; also recorded: reduced binding affinity to apoCaM	75.7 ± 1.7	0.15 ± 0.01	11.2 ± 1.5*** mV	significantly reduced current density	~ 35%	quite pronounced and significant	
K1647A: fluorescein-labeled α11.2 IQ domain peptide (AAs 1644-1668), K1647A mutant			significant decreases in surface expression		69.2 ± 1.3	0.09 ± 0.01	1.1 ± 1.4 mV	significantly reduced current density	~ 35%	did not reach statistical significance	
Q1655A: fluorescein-labeled α11.2 IQ domain peptide (AAs 1644-1668), Q1655A mutant			did not exhibit statistically significant differences	did not affect apoCaM binding	67.2 ± 2.7	0.25 ± 0.02	−2.6 ± 1.6 mV	did not show a significant reduction			not observed
Y1649A: fluorescein-labeled α11.2 IQ domain peptide (AAs 1644-1668), Y1649A mutant			significant decreases in surface expression		66.5 ± 2.9	0.08 ± 0.01		significantly reduced current density	~ 35%	quite pronounced and significant	
